In PubChem BioAssay AID651740 (Broad Institute, 2012):
Hit rate of the full screen: of about 5,600 compounds, about 1,200 (21%) were called active. Another 3% or so got no clear call; they are omitted.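 How the source made its calls: active means mean inhibition above about 95%, with at least 55% of replicates also reaching it (limit read from the data); inconclusive means meets just one of the two conditions; inactive means meets neither condition.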 Only a sample is shown.

Test: inhibitors of intracellular T. cruzi replication, confirmation, NIH3T3 host cells, beta-gal parasites, cherry-pick, set 2 (AID 651740);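 further: plate controls were neutral control median for no effect and positive control median for full effect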
Conditions: T. cruzi beta-gal in NIH3T3, GalScreen luminescence, 90 h; at 2.09 µM; active compounds read high
Summary of the method: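 Timing: host attachment 3 h, co-culture ≥90 h, lysis 60 min / Test system: NIH/3T3 host cells with beta-gal T. cruzi Tulahuen C4 / Quantity: 5,000 fibroblasts/well / Dosing: single point, 100 nL compound in DMSO pinned per well / Buffer or medium: 2% FBS DMEM with PSG / Detection: GalScreen luminescence (substrate 1:25 in Buffer B) after cell lysis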
With `COc1ccc(-c2ccc3c(c2)[C@@H]2[C@@H](CCN2C(=O)Cc2ccccn2)[C@H](CO)N3C)cc1` the inhibition was 84.9% (inactive). In the case of `C/C=C/c1ccc([C@H]2[C@H]3CN(S(=O)(=O)c4ccccc4)CCCCN3[C@H]2CO)cc1`, the inhibition is reported as 40.8% (inactive). For `C[C@@H]1CCCCO[C@H](CN(C)Cc2ccc(C(F)(F)F)cc2)[C@H](C)CN([C@H](C)CO)C(=O)c2cc(NC(=O)Nc3ccc(F)cc3)ccc2O1`, the inhibition was 117% (active). For `CCC(=O)N1CC[C@@H]2[C@@H](CO)N(C)c3ccc(-c4cccc(OC)c4)cc3[C@@H]21`, the inhibition was 91.1% (inactive). In the case of `O=C(c1cccc(F)c1)N1CCCCN2[C@H](CO)[C@H](c3ccc(-c4ccncc4)cc3)[C@H]2C1`, the inhibition is reported as 82% (inactive). For `Cc1cccc(-c2ccc([C@@H]3[C@@H](CO)N4CCCCN(S(=O)(=O)c5cccs5)C[C@H]34)cc2)c1`, the inhibition was 94.4% (inactive). For `C[C@H](CO)N1C[C@H](C)[C@H](CN(C)C(=O)Nc2cccc3ccccc23)Oc2ncc(C#Cc3ccccc3)cc2C1=O`, the inhibition was 59.1% (inactive). For `Cc1cccc(-c2ccc([C@H]3[C@@H](CO)N4CCCCN(Cc5cncnc5)C[C@H]34)cc2)c1`, the inhibition was 48.1% (inactive). In the case of `C[C@H](CO)N1C[C@H](C)[C@H](CN(C)S(=O)(=O)c2cccc(F)c2)Oc2ncc(/C=C/c3ccccc3)cc2C1=O`, the inhibition is reported as 46.4% (inactive). With `Cc1ccc(S(=O)(=O)Nc2ccc3c(c2)C(=O)N([C@@H](C)CO)C[C@@H](C)[C@H](CN(C)C(=O)Nc2cccc4ccccc24)OCCCC[C@H](C)O3)cc1` the inhibition was 66.1% (inactive). In the case of `COc1ccc(S(=O)(=O)Nc2ccc3c(c2)C(=O)N([C@@H](C)CO)C[C@H](C)[C@H](CN(C)Cc2ccc(C(F)(F)F)cc2)O3)cc1`, the inhibition is reported as 42.3% (inactive). For `C[C@@H]1CN([C@H](C)CO)S(=O)(=O)c2ccc(C#CC3CCCC3)cc2O[C@@H]1CN(C)C(=O)Cc1ccncc1`, the inhibition was 66.3% (inactive). With `COCC#Cc1ccc([C@@H]2[C@H](CO)N3CCCCN(C(=O)CN(C)C)C[C@@H]23)cc1` the inhibition was 29.5% (inactive). For `CCCC#Cc1ccc([C@H]2[C@H](CO)N3CCCCN(C(=O)c4ccc5c(c4)OCO5)C[C@@H]23)cc1`, the inhibition was 42.1% (inactive). With `C[C@@H]1CCCCO[C@H](CN(C)C(=O)NC2CCCCC2)[C@H](C)CN([C@H](C)CO)C(=O)c2cc(NC(=O)Nc3ccc(F)cc3)ccc2O1` the inhibition was 105% (active). With `COc1ccc(C#Cc2cnc3c(c2)C(=O)N([C@@H](C)CO)C[C@H](C)[C@@H](CN(C)C(C)=O)O3)cc1` the inhibition was -5.22% (inactive). In the case of `COc1ccc(NC(=O)N(C)C[C@@H]2Oc3c(NC(=O)NC4CCCCC4)cccc3C(=O)N([C@@H](C)CO)C[C@@H]2C)cc1`, the inhibition is reported as 23.4% (inactive). For `O=C(Nc1ccc(-c2ccccc2)cc1)[C@H]1[C@H](CO)[C@H]2Cn3c(cccc3=O)[C@H]2N1CC1CC1`, the inhibition was 33.8% (inactive).
